Bioassay records (PubChem)
FLuc stim CS = firefly luciferase counter-screen for stimulation assays; ATPlite luciferase biochemical, luminescence, 10 min; 0 = ATP-free wells, 1 = DMSO control; activation factor at 10 µM; 200,000 tested, under 10 active; P08659;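 active means luciferase activation factor, scaled between plate controls, of at least 2 with compound at 10 µM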
Target sequence (P08659 whole entry, looked up): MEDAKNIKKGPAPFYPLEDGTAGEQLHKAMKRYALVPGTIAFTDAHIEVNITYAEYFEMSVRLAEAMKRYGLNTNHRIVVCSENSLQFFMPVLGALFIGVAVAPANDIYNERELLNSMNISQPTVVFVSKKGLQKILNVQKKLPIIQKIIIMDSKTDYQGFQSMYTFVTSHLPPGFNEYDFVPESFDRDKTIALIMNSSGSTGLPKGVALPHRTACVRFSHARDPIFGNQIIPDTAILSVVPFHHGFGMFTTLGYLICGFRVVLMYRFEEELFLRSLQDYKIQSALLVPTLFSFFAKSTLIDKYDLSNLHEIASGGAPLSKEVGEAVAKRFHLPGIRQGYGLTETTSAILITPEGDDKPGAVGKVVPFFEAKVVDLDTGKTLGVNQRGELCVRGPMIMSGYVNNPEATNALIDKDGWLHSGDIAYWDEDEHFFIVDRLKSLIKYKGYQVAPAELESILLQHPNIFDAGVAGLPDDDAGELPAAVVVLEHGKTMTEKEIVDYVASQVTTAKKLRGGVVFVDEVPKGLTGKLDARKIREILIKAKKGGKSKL
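Material: luciferase plus luciferin reagent, cell-free. Medium: PBS buffer for ATP. Also added: ATP substrate, dispensed from a 10.24 µM working solution in PBS. Doses: test compounds dosed from 2 mM stocks in 100% DMSO. Incubation: 10 min post-reagent at room temperature. Technique: light output (luminescence). Read-out basis: luminescence gain marking luciferase activators.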
FLuc inhib CS = inhibits firefly luciferase, flagging false hits in luciferase inhibition screens. P08659. ATPLite firefly luciferase biochemical luminescence, 10 min. inhibition, % at 10 µM. 200,000 compounds, 1.5% hits;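 active means inhibition above about 50% when tested at 10 µM, limit read from the data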
STAT1 blocker = reduces IFN-gamma driven STAT1 reporter signal. 200,000 compounds, 0.35% hits. NIH 3T3 STAT1-luciferase reporter, luminescence. inhibition, % at 5.5 µM;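 active means inhibition above a set limit, the mean inhibition across all tested compounds plus 3 SD, cut at about 34% in these data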;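 further: 0% = IFN-gamma with DMSO and 100% = IFN-gamma with 300 µM nifuroxazide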
STAT3 act = STAT3 signaling activation | U3A cells, IL-6 STAT3-luciferase reporter, luminescence; 100% = signal with IL-6 EC80 alone | activation (% of control), % at 5.6 µM | 190,000 compounds, 0.91% hits | AID 871;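 active means activation above the screen-wide mean of compound activation plus 3 SD, cut at about 130% in these data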;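 further: 0% = background luminescence of wells with medium and substrate only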
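Test system: STAT3-luciferase reporter U3A cells; Detection: reporter luminescence signal; Times: 1 h compound pre-exposure, 6 h IL-6 stimulation, 37 °C; Benchmarks: IL-6-only high control; Also added: IL-6 stimulus at 33 ng/mL final.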
STAT1 act = STAT1 signaling activation; NIH 3T3 STAT1-luciferase reporter, IFN-gamma, luminescence; 100% = IFN-gamma alone, no compound; 200,000 compounds, 2.6% hits; activation (% of control), % at 5.5 µM;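 active means activation above the screen-wide mean activation plus 3 SD, cut at about 130% in these data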;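 further: raw ratio to IFN-gamma control signal so 100% means no change and 0% no light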
STAT3 inh = reduces IL-6 driven STAT3 reporter signal | 190,000 compounds, 0.89% hits | inhibition, % at 5.5 µM | U3A cells, IL-6 STAT3-luciferase reporter, luminescence; host cell line lacks STAT1 | AID 862;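 active means inhibition above the mean inhibition across all screened compounds plus 3 SD, cut at about 44% in these data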;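 further: 0% = DMSO only wells and 100% = 100 µM nifuroxazide control wells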
* hit, by the source's call. In the library only some 4.9% were active in any assay of this set; here they are far more common.

SMILES	FLuc stim CS	FLuc inhib CS	STAT1 blocker	STAT3 act	STAT1 act	STAT3 inh
C(=N\Nc1nc2ccccc2s1)/c1ccco1	0.4	62*	-49	101	144*	4
Cc1ccc(C=C2C(=O)c3ccccc3C2=O)s1	0.3	75*	-12	121	111	-21
Cc1ccc(NC(=O)N/C=C/c2ccc(Cl)cc2)cc1	1	4	-31	97	128	11
C/C(=N\NC(=O)c1cccc(N/N=C(\C)c2cc(O)ccc2O)c1)c1cc(O)ccc1O	0.8	18	-10	91	106	15
O=C(O)c1cnc2ccccc2n1	1	0	3	98	97	10
Cc1cc(/C=C(/C#N)C(=O)Nc2ccccc2)c(C)n1-c1cccnc1	0.5	50*	-55	111	150*	-3
COc1ccc(C2CC(c3ccc4ccccc4c3)=NN2C(=O)CN2CCC(C(N)=O)CC2)cc1 (stereo not drawn)	1	-3	-24	109	121	-3
COc1ccc(C2=Nn3c(nnc3-c3ccncc3)SC2)cc1OC	1.1	-9	23	127	79	-24
O=c1c(-c2cnn(-c3ccccc3)c2)coc2cc(O)ccc12	0.7	35	-38	94	132*	11
O=C1SC(SC(=Nc2ccccc2)Nc2ccccc2)C(=O)N1c1ccccc1 (stereo not drawn)	1	-4	-42	93	138*	16
O=C(/C=C/c1ccc([N+](=O)[O-])cc1)NCCc1ccc(F)cc1	1.1	-5	-2	93	100	12
c1csc(COc2ccccc2CNC2CCCCC2)c1	1	-1	7	102	94	-6
CN(C)C=NC(=O)c1cc(C(=O)c2ccccc2Cl)c[nH]1	1	-3	-7	103	104	1
N#C[C@H]1[C@H](c2ccccc2)[C@](C#N)(C(=O)c2ccccc2)[C@@H]2C=Cc3ccccc3N21	1	0	17	133*	85	-31
Nc1ccc2c(c1)Cc1cc([N+](=O)[O-])ccc1-2	1	1	-40	106	134*	-6
Cc1cccc(NC(=S)NNC(=O)c2csc(C)c2)c1	0.4	57*	3	87	98	15
O=C(COC(=O)c1cnccn1)Nc1ccc2c(c1)OCO2	1.1	-5	4	98	94	5
Cc1ncoc1C(=O)Nc1ncc([N+](=O)[O-])s1	0.8	19	-47	76	142*	36
COc1ccc(Cl)cc1NC(=O)C1(c2cccs2)CCOCC1	1.1	-6	0	100	98	5
COc1cc(/C=N/NC(=S)Nc2cccc(C(=O)O)c2)ccc1O	0.7	25	71*	16	36	97*
CCN(CC)S(=O)(=O)c1ccc(OC)c(NC(=S)Nc2cccc(C)c2C)c1	1.1	-7	0	99	100	1
O=C(CCCNc1ccccc1)N/N=C/c1cccs1	1	4	-18	107	115	-7
Cc1ccc(/C=C/C2=NN(C)C(=O)CC2)cc1	0.2	78*	-24	75	123	30
COc1ccc(NC(=O)COc2ccc(-c3nn(C)c(=O)c4ccccc34)cc2)cc1	1.1	-9	-9	94	106	14
Cn1cc([N+](=O)[O-])c(C(=O)Nc2nccs2)n1	1.1	-7	0	82	98	24
SMILES	FLuc stim CS	FLuc inhib CS	STAT1 blocker	STAT3 act	STAT1 act	STAT3 inh
O=C(NC1CC(=O)c2sccc21)c1ccc(Cl)cc1Cl (stereo not drawn)	0.9	12	-29	116	123	-14
Cc1nc2ccc(NC(=O)c3sccc3C)cc2s1	0.7	34	-47	82	143*	25
CC(C)CN1C(=O)C(=Nc2cccnc2)c2ccccc21	1.1	-8	-7	108	104	-8
COc1ccc(-c2cn3cc(C(F)(F)F)cc(Cl)c3n2)cc1	0.7	34	-58	161*	150*	-67
Clc1ccc(SCc2cc(-c3ccccc3)no2)cc1	1.1	-6	-9	90	108	21
COc1cc(C=O)ccc1OCCCOc1ccccc1C(=O)O	1	-1	-52	89	148*	19
Cc1nc(NC(=O)c2ccccc2)sc1-c1csc(Nc2ccc(Cl)cc2)n1	1	-3	-10	86	109	28
Cn1c(=O)c2[nH]c(-c3ccccc3O)nc2n(C)c1=O	1	-2	6	125	94	-16
Cc1c(-c2ccccn2)c(=O)[nH]n1-c1ccc(F)cc1	0.4	61*	-5	84	105	26
CNC(=S)NNC(=O)c1ccccc1F	1.1	-7	4	87	96	20
CC1CC(C)(C)NC(=S)N1CCCC(=O)Nc1ccc2c(c1)OCCO2 (stereo not drawn)	1	4	-42	97	137*	10
Cc1ccc(C(=O)Nc2ccc3c(c2)CCC3)cc1	0.1	90*	64*	24	40	88*
COc1ccc(Cc2nc3ccccc3n2C)cc1	1	-4	-3	96	101	13
COc1ccc(NC(=O)COC(=O)/C=C/c2ccccc2[N+](=O)[O-])cc1	1.1	-6	0	112	100	-11
CCn1c(C)nc2cc(C(=O)N/N=C/c3ccc(O)cc3)ccc21	0.9	13	0	85	100	17
Oc1ccc(-c2nccc(-c3cccs3)n2)cc1	0.9	5	-46	140*	141*	-47
CC(=O)c1ccc(Nc2nc(=O)c3cccnc3s2)cc1	1	2	-35	91	136*	11
COc1ccc(Oc2nnc(C)c3ccccc23)cc1	0.9	14	-32	94	130*	13
COc1cccc(-c2nc(=S)c3c(o2)CCCC3)c1	0.5	47	-47	110	144*	-2
Cc1cc(C(=O)Nc2nc3c(s2)CCCC3)no1	0.5	50	-43	67	139*	42
CCn1c(C)cc(/C=C2/SC(=S)N(CC(=O)O)C2=O)c1C	0.2	80*	23	83	76	25
Cc1ccccc1Nc1nc2ccccc2s1	0.7	28	-47	106	143*	-12
